As a reminder, the IC50 is the midpoint of a concentration-inhibition curve.

The source made the active and inactive calls. The rule behind the calls is not given here.

For series [1], the system named is NCI-H522. Nature of the series: Induction of ferroptosis in human NCI-H522 cells assessed as induction of lipid peroxidase accumulation at 10 uM incubated for 4 days in presence of Lipoxstatin-1 by C11-BODIPY-581/591 staining based flow cytometry analysis. It counts as functional, cell-based. For orientation: Flow cytometry measures light scatter and fluorescence of single cells or particles in a stream.

Series [2] can be described thus: Cytotoxicity against human WI-38 cells assessed as reduction in cell survival incubated for 30 mins by methylene blue staining based analysis.
In series [3] the test system is NCI-H522. Nature of the series: Induction of ferroptosis in human NCI-H522 cells assessed as viability at 20 uM incubated after 8 to 12 hrs by microscopic analysis. The format is functional, cell-based. The note with it: time lower 8.0 hrs, time upper […]. The essentials: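 Time-lapse imaging used NCI-H522 cells adhered overnight and equilibrated to 10% CO2, held in sealed flasks on a 37 °C stage. Frames were taken every 12 min, 300 in total, with a ×40 objective. For Kaplan–Meier curves, at least 100 cells were scored, with death counted per 1 h or 0.2 h interval.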

Series [4] deals with NCI-H522. Nature of the series: Induction of cell cycle arrest in human NCI-H522 cells assessed as accumulation at G1 phase 5 uM incubated for 24 to 72 hrs by PI staining based flow cytometric analysis. It counts as functional. Particulars: time lower […], time upper […].
Series [5] concerns NCI-H522. Nature of the series: Induction of cell cycle arrest in human NCI-H522 cells assessed as accumulation at S phase 5 uM incubated for 24 to 72 hrs by PI staining based flow cytometric analysis. It counts as functional. The note with it: time lower […], time upper […].
The test system of series [6] is NCI-H522. The experiment in a line: Induction of cell cycle arrest in human NCI-H522 cells assessed as accumulation at G2/M phase 5 uM incubated for 24 to 72 hrs by PI staining based flow cytometric analysis. The format is functional. Particulars: time lower […], time upper […].
Series [7] deals with NCI-H522. Nature of the series: Cytotoxicity against human NCI-H522 cells assessed as reduction in cell survival at 1 to 5 uM incubated for 3 days in presence of ferroptosis inhibitor, liproxstatin-1 by methylene blue staining based analysis. The format is functional. The note with it: dose 1-5 µM, time 3.0 day.
In the next series the target is T1, Histone deacetylase 8 (Homo sapiens, UniProt Q9BY41).
T1 sequence (Q9BY41 whole entry): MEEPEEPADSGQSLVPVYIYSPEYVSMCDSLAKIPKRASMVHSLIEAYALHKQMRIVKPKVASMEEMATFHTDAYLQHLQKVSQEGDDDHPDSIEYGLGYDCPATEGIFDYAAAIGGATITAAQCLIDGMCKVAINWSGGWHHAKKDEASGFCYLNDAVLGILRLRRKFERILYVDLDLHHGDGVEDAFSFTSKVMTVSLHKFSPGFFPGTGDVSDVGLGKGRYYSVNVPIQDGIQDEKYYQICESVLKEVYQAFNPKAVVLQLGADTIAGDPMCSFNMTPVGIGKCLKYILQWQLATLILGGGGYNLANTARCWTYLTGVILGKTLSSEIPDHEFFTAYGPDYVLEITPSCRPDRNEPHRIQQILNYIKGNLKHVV
The experiment in a line: Inhibition of full length C-terminal his-tagged human recombinant HDAC8 expressed in Sf9 insect cells.

Another series deals with Histone deacetylase 1 (Homo sapiens, UniProt Q13547). The experiment in a line: Inhibition of full length his6/FLAG-tagged human recombinant HDAC1(1 to 482 residues) expressed in Sf9 insect cells.
The next series deals with Histone deacetylase 2 (Homo sapiens, UniProt Q92769).
For a further series, the target named is Histone deacetylase 4 (Homo sapiens, UniProt P56524). Nature of the series: Inhibition of […] N-terminal GST/C-terminal his-tagged human recombinant HDAC4 (627 to 1084 residues) expressed in Sf9 insect cells.
The target in the next series is Histone deacetylase 3 (Homo sapiens, UniProt O15379). The experiment in a line: Inhibition of full length C-terminal his6/FLAG-tagged human recombinant HDAC3 ([…]) expressed in Sf9 insect cells.
In series [8] the target is T2, Protein deacetylase HDAC6 (Homo sapiens, UniProt Q9UBN7).
T2 sequence (Q9UBN7 whole entry): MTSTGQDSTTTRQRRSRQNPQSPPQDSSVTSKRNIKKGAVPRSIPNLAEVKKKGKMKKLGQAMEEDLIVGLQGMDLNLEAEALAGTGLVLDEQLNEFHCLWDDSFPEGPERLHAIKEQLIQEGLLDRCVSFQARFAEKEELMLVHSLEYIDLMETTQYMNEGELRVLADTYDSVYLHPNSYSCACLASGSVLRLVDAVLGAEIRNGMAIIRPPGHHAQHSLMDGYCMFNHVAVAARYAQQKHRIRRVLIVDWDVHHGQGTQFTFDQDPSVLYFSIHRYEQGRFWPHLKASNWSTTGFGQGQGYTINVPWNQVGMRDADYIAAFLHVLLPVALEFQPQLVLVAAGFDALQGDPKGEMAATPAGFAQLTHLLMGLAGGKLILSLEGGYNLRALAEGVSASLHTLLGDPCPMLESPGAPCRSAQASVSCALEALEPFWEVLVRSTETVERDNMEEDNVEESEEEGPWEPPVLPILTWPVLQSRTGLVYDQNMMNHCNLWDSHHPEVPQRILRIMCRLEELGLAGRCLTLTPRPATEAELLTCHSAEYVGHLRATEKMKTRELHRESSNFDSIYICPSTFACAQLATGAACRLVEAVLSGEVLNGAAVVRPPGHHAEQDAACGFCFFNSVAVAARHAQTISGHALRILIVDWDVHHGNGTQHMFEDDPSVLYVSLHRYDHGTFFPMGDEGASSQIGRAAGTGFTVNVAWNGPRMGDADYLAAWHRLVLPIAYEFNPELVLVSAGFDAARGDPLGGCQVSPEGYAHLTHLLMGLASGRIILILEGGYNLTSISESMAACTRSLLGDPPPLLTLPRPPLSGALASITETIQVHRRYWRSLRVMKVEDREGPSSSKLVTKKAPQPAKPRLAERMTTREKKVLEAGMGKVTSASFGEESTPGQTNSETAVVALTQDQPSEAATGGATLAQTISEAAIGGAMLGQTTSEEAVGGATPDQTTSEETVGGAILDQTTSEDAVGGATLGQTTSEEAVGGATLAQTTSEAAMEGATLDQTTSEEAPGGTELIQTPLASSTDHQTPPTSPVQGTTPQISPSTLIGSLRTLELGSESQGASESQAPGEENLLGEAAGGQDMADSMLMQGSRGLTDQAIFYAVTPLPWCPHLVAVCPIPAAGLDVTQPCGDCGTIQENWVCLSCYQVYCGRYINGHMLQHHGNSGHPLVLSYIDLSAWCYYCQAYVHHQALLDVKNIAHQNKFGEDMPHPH
Nature of the series: Inhibition of full length C-terminal FLAG-tagged human recombinant HDAC6 expressed inSf9 insect cells. The arrangement: species or system Sf9.

For series [9], the system named is NCI-H522. The experiment in a line: Cytotoxicity against human NCI-H522 cells assessed as reduction in cell survival at […] incubated for 3 days by methylene blue staining based analysis. The note with it: dose 2.5 µM, time 3.0 day. It counts as functional.
Series [10] can be described thus: Neurotoxicity in human SH-SY5Y cells assessed as decrease in cell viability at 6.665 uM incubated for 3 days. It counts as toxicity, cell-based. Particulars: 72 h, time 3 day. In outline: (§1)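 SH-SY5Y cells were grown on poly-D-lysine in DMEM/F12 with 10% FBS and seeded at 15,000/well 36 h before dosing, with DMSO as vehicle. Viability was read by MTT: 2 h at 37 °C, then solubilization for 1 h and absorbance at 570. Data are triplicates from three separate experiments.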

Series [11] concerns NCI-H522. Nature of the series: Cytotoxicity against human NCI-H522 cells assessed as reduction in cell survival at 1 to 5 uM incubated for 3 days in presence of Methyl 7-(2-ethynylthiazole-4-carboxamido)heptanoate by methylene blue staining based analysis. The format is functional. Particulars: dose 1-5 µM, time 3.0 day. In outline: (§2)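 Cells (5000/well, n = 3, DMEM with 10% serum, 37 °C, 5% CO2) were treated the day after plating and kept for three days. […] Survival was expressed relative to DMSO.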

Series [12] in a line: Neurotoxicity in human SH-SY5Y cells assessed as decrease in cell viability at 20 to 80 uM incubated for 3 days. Particulars: 72 h, dose 20-80 µM, time 3 day. The format is toxicity, cell-based. The essentials:
as §1

Series [13] deals with NCI-H522. The experiment in a line: Cytotoxicity against human NCI-H522 cells assessed as reduction in cell viability incubated for 30 mins by methylene blue staining based analysis. The note with it: NCI-H522, 0.5 h.
The test system of the next series is HCT-116. Nature of the series: Cytotoxicity against human HCT-116 cells assessed as reduction in cell viability incubated for 30 mins by methylene blue staining based analysis. The note with it: HCT-116, 0.5 h.
The target of series [14] is Protein deacetylase HDAC6 (Homo sapiens) (UniProt Q9UBN7). Nature of the series: Inhibition of HDAC6 in human NCI-H522 cells assessed as increase in acetylation of tubulin at 5 uM measured for 3 days by Western blot analysis. It counts as cell-based. Particulars: time 3.0 day. (In general: Immunoblotting shows a protein as a band on a membrane.)
Series [15] can be described thus: Neurotoxicity in human SH-SY5Y cells assessed as decrease in cell viability at 1.665 to 6.665 uM incubated for 3 days. The format is toxicity, cell-based. Particulars: 72 h, dose 1.665-6.665 µM, time 3 day. The essentials:
as §1

In series [16] the test system is NCI-H522. Nature of the series: Cytotoxicity against human NCI-H522 cells assessed as reduction in cell survival at 1 to 5 uM incubated for 3 days in presence of 2-Bromo-N-(7-(hydroxyamino)-7-oxoheptyl)thiazole-4-carboxamide by methylene blue staining based analysis. It counts as functional. The note with it: dose 1-5 µM, time 3.0 day. In outline:
as §2

Sequence of Histone deacetylase 1 (Q13547 whole entry, the tested form may be a part): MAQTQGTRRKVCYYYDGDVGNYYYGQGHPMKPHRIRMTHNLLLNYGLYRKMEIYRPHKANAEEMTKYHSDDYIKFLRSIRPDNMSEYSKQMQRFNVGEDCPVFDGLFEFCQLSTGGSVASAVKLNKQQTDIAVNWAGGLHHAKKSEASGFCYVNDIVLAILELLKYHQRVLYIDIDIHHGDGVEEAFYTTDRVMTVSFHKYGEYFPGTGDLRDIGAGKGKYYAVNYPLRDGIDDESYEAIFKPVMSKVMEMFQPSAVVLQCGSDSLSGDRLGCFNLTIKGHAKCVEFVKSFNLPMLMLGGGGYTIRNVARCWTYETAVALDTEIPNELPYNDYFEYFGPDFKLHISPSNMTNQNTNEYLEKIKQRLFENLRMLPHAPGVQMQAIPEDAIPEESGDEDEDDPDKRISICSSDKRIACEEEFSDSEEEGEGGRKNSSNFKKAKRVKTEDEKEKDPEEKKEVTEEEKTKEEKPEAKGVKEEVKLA
Sequence of Histone deacetylase 3 (O15379 whole entry): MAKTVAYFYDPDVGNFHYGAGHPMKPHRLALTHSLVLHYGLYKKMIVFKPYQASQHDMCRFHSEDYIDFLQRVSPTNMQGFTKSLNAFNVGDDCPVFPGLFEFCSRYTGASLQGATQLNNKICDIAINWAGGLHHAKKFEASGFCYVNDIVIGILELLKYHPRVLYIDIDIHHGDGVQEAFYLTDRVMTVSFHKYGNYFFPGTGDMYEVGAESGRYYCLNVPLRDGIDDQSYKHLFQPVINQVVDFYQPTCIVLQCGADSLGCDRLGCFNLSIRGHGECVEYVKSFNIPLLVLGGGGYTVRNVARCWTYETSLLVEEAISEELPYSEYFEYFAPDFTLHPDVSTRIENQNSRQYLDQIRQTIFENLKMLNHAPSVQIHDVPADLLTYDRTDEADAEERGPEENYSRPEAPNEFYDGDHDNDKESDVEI
Sequence of Histone deacetylase 2 (Q92769 whole entry, the tested form may be a part): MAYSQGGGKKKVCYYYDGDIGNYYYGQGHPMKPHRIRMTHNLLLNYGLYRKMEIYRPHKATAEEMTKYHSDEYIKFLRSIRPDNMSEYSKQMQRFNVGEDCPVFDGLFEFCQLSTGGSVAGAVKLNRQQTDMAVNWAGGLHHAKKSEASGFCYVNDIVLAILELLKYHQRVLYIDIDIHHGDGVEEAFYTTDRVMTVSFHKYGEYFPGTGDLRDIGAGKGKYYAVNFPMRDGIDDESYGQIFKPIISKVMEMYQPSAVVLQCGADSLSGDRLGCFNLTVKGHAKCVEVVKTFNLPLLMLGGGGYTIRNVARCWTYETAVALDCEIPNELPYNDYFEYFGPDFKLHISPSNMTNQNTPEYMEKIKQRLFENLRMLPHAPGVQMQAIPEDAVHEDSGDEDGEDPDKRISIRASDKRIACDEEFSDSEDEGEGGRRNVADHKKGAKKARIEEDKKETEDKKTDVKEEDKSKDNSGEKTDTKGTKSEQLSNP
Sequence of Histone deacetylase 4 (P56524 whole entry, the tested form may be a part): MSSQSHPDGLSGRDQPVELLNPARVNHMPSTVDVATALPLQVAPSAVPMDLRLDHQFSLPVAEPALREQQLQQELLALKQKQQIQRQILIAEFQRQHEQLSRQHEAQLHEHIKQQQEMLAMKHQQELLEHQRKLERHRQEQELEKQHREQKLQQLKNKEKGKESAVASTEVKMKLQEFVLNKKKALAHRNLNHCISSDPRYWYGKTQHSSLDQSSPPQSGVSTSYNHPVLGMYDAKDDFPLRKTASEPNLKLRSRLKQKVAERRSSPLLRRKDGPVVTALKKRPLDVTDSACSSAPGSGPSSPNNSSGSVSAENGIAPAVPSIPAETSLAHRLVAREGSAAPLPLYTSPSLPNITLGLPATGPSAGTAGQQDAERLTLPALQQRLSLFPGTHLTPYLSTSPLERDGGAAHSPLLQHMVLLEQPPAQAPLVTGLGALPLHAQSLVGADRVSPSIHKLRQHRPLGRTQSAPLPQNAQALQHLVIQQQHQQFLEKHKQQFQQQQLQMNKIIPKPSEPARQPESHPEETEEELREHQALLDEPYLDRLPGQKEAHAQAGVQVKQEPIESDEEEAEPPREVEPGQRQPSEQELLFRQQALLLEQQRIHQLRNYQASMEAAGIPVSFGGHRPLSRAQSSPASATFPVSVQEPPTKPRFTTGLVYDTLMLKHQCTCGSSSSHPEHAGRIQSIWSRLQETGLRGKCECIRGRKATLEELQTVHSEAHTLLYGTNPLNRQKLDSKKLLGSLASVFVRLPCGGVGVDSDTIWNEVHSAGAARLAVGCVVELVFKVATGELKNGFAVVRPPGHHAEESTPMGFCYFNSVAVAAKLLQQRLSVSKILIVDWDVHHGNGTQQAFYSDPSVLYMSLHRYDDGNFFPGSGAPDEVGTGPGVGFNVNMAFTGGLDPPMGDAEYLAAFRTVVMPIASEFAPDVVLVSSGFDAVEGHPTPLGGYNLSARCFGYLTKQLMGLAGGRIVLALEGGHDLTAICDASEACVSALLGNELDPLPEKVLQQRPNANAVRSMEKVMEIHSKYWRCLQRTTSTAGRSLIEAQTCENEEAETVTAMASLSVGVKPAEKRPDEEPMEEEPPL

Take `C#Cc1nc(C2=C(C)[C@@H](O)CC2)cs1`: the outcome in the series with NCI-H522 [1] and with NCI-H522 [3] was Active. In series [2], the IC50 at 30 min came to 15100 nM.

For the compound `O=C(CCCCCCC(=O)Nc1ccccc1)NO` [VORINOSTAT], the result with NCI-H522 [4], with NCI-H522 [5] and in the series with NCI-H522 [6] was Active.

For the compound `O=C(CCCCC/C=C\c1csc(Br)n1)NO`, the outcome in the series on NCI-H522 [7] was Active.

`C#Cc1nc(/C=C/C=C/C(=O)NO)cs1`: the IC50 turned out to be 670 nM at Histone deacetylase 8; 1000 nM at Histone deacetylase 1; 1200 nM at Histone deacetylase 2; 2100 nM on Histone deacetylase 4; 3100 nM at Histone deacetylase 3; 160 nM in [8]. The result with NCI-H522 [9] was Active.

In the case of `O=C(CCCCCCNC(=O)c1csc(Br)n1)NO`, the Activity entry in [10] and in series [12] was “Toxic” throughout. Besides, the outcome in the series with NCI-H522 [11] and with NCI-H522 [7] was Active.

As for `C#Cc1nc(C=CCCCCCC(=O)NO)cs1`, the 50% inhibitory concentration (IC50) in the series with NCI-H522 [13] stood at 1670 nM; with HCT-116, 3420 nM.

With `C#Cc1nc(/C=C\CCCCCC(=O)OCC)cs1`, in the series with NCI-H522 [7], the result was Active.

Turning to `C#Cc1nc(/C=C/CCCCCC(=O)NO)cs1`, the IC50 at Histone deacetylase 8 was found to be 270 nM; at Histone deacetylase 1, 72 nM; with NCI-H522 [13], 1590 nM; on Histone deacetylase 4 it was 8600 nM; in the series with HCT-116, 4960 nM; at Histone deacetylase 3 it was 91 nM. Further, the IC50 in [8] was found to be 10 nM.

With `C#Cc1nc(/C=C/C(=O)NO)cs1`, the IC50 came out at 1800 nM at Histone deacetylase 8; 890 nM at Histone deacetylase 1; 1700 nM against Histone deacetylase 2; 1100 nM at Histone deacetylase 3; 160 nM in [8]. The inhibition result in series [14] is “Active”.

In the case of `C#Cc1nc(C(=O)NCCCCCCC(=O)OC)cs1`, in series [15], the Activity result was “Toxic”. The result in the series with NCI-H522 [16] and in the series on NCI-H522 [7] was Active.

As to `C#Cc1nc(/C=C\CCCCCC(=O)NO)cs1`, the IC50 was found to be 470 nM at Histone deacetylase 8; 130 nM on Histone deacetylase 1; 1070 nM with NCI-H522 [13]; 1190 nM in the series with HCT-116; 300 nM on Histone deacetylase 3; 25 nM in series [8]. The result in the series with NCI-H522 [7] was Active.
